Test results reported in ChEMBL document CHEMBL1134348, “Novel glucocorticoid antedrugs possessing a 17beta-(gamma-lactone) ring” (J Med Chem, 2001).

Assays:
[1] = (§1) % stability in human plasma after 60 minutes.; assay type: ADME, organism-based; details: plasma, read-out: Stability
Procedure, shortened: (§2)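 Pooled heparinized plasma from 4 volunteers was incubated at 37 °C with test compound at a final concentration of 30 ug/mL, with DMSO-only controls. The reaction was stopped with 2 M citric acid at 10 and 60 min, with a zero-time sample. Supernatants were analysed by reversed-phase HPLC at 240 nm against an internal standard, in duplicate, and reported as % compound remaining.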

[2] = (§3) % stability in human plasma after 10 minutes.; assay type: ADME, organism-based; details: plasma, read-out: Stability; procedure, shortened: as §2
[3] = % stability in krebs buffer after 60 minutes.; assay type: physicochemical; details: Krebs buffer; read-out: Stability
Procedure, shortened: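 Test compound, at a final concentration of 30 ug/mL, was spiked into Krebs buffer at 37 °C for 60 min, then quenched with 2 M citric acid. Supernatant was analysed by reversed-phase HPLC with UV detection at 240 nm and an internal standard, in duplicate. The read-out was % compound remaining.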

[4] = target: T1, Glucocorticoid receptor (Rattus norvegicus) (UniProt P06536); assay: Percentage reduction in thymus weight (248.99+/-23.19 mg) at 50 ug dose; assay type: functional
T1 sequence (whole entry): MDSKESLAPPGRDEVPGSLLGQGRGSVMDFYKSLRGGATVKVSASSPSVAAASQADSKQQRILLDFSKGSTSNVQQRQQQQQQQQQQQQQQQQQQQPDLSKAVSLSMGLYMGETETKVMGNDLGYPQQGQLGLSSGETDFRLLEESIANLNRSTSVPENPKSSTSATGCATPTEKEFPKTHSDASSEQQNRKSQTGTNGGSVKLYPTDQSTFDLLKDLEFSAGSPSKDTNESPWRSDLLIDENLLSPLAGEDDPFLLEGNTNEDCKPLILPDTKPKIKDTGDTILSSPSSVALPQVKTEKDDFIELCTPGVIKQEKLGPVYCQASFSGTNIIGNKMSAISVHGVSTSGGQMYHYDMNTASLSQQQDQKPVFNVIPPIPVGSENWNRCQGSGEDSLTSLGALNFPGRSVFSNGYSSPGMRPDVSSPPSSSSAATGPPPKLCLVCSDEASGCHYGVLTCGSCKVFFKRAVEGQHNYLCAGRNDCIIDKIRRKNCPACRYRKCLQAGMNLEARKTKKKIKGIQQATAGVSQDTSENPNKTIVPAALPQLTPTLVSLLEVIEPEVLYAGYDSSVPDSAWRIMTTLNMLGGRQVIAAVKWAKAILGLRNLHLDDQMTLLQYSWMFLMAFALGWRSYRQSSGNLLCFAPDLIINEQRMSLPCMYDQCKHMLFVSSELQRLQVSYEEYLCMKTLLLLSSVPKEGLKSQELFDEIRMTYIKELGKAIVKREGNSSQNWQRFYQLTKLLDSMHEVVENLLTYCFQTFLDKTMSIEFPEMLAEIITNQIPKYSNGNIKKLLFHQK

[5] = test system: Rattus norvegicus; assay: Inhibition of rat ear edema as percentage change in mean weight (47.21+/-1.49 mg) from control group of 72.25+/-2.24 mg at 0.25 ug dose; assay type: functional
[6] = test system: Rattus norvegicus; assay: Inhibition of rat ear edema as percentage change in mean weight (44.71+/-1.53 mg) from control group of 72.25+/-2.24 mg at 1.00 ug dose; assay type: functional
[7] = test system: Rattus norvegicus; assay: Inhibition of rat ear edema as percentage change in mean weight (44.39+/-2.26 mg) from control group of 72.25+/-2.24 mg at 4.00 ug dose; assay type: functional
[8] = test system: Rattus norvegicus; assay: Inhibition of rat ear edema as percentage change in mean weight (64.86+/-2.70 mg) from control group of 72.25+/-2.24 mg at 0.06 microg dose; assay type: functional
[9] = test system: Rattus norvegicus; assay: Inhibition of rat ear edema as percentage change in mean weight (39.79+/-0.99 mg) from control group of 55.67+/-1.22 mg at 1.00 ug dose; assay type: functional
[10] = test system: Rattus norvegicus; assay: Inhibition of rat ear edema as percentage change in mean weight (45.29+/-1.16 mg) from control group of 55.67+/-1.22 mg at 0.25 ug dose; assay type: functional
[11] = test system: Rattus norvegicus; assay: Inhibition of rat ear edema as percentage change in mean weight (40.57+/-1.10 mg) from control group of 55.67+/-1.22 mg at 4.00 ug dose; assay type: functional
[12] = species on record: Homo sapiens; assay: as §1; assay type: ADME, organism-based; details: 1 h; procedure, shortened: as §2
[13] = species on record: Homo sapiens; assay: as §3; assay type: ADME, organism-based; details: 10 min; procedure, shortened: as §2
[14] = half life in human plasma.; assay type: ADME, organism-based
Procedure, shortened: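 Pooled heparinised plasma from 4 volunteers, stored at −20 °C; compound spiked to final 30 ug/mL at 37 °C. Half-life taken from additional time points in this incubation; reaction stopped with 2 M citric acid, samples frozen overnight and centrifuged. Supernatant analysed by reverse-phase HPLC with UV at 240 nm, internal standard dexamethasone or hydrocortisone; duplicates.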

[15] = test system: Rattus norvegicus; assay: Inhibition of rat ear edema as percentage change in mean weight (58.02+/-1.46 mg) from control group of 55.67+/-1.22 mg at 1.56 ug dose
[16] = test system: Rattus norvegicus; assay: Inhibition of rat ear edema as percentage change in mean weight (47.21+/-1.28 mg) from control group of 55.67+/-1.22 mg at 25.00 ug dose
[17] = target: T2, Glucocorticoid receptor (Homo sapiens, UniProt P04150); assay: Affinity for human glucocorticoid receptor
T2 sequence (P04150 whole entry): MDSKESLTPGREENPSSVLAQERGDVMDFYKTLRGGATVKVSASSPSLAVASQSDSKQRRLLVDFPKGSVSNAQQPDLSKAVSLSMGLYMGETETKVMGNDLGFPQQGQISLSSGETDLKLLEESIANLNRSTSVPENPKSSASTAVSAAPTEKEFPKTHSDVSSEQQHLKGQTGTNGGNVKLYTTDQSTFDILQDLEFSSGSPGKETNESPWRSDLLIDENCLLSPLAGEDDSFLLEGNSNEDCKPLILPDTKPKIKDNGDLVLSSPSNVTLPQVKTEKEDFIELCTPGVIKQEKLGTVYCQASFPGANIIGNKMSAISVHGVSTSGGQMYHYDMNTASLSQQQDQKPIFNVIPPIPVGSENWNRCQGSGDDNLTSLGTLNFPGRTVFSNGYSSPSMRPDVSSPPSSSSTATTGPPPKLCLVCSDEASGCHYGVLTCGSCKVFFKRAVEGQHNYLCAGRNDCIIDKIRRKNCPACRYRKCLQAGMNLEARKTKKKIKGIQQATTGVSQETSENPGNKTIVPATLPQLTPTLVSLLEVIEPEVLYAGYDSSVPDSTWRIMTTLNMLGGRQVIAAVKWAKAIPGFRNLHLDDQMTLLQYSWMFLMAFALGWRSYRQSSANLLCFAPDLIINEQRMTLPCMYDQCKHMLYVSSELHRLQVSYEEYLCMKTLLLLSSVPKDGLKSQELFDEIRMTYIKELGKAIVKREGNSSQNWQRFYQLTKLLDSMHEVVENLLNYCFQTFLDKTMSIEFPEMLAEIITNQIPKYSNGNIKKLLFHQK

[18] = test system: Rattus norvegicus; assay: Inhibition of rat ear edema as percentage change in mean weight (47.85+/-1.09 mg) from control group of 55.67+/-1.22 mg at 6.25 ug dose
[19] = test system: Rattus norvegicus; assay: Inhibition of rat ear edema as percentage change in mean weight (43.03+/-1.19 mg) from control group of 55.67+/-1.22 mg at 100.00 ug dose

With `CC1(C)O[C@@H]2CC3C4C[C@H](F)C5=CC(=O)C=C[C@]5(C)[C@@]4(F)[C@@H](O)C[C@]3(C)[C@]2(CC2CCOC2=O)O1` (single isomer, unassigned; isomer B) the remaining at 1 h [1] was 99%, the remaining at 10 min [2] was 100% and the remaining at 1 h [3] was 100%.

`CCCC1O[C@@H]2C[C@H]3[C@@H]4CCC5=CC(=O)C=C[C@]5(C)[C@H]4[C@@H](O)C[C@]3(C)[C@]2(C(=O)CO)O1` (stereo partly drawn) showed a Reduction [4] of 48%.

With `CCC(=O)O[C@]1(C(=O)SCF)[C@H](C)C[C@H]2[C@@H]3C[C@H](F)C4=CC(=O)C=C[C@]4(C)[C@@]3(F)[C@@H](O)C[C@@]21C` [FLUTICASONE PROPIONATE] the Decrease [5] was 34.7%, the Decrease [6] was 38.1% and the Decrease [7] was 38.6%. For the same molecule, the Decrease [8] was 10.23%, the Decrease [9] was 28.5% and the Decrease [10] was 18.6%. For the same molecule, the Decrease [11] was 27.1%.

For `CC1(C)O[C@@H]2CC3C4C[C@H](F)C5=CC(=O)C=C[C@]5(C)[C@@]4(F)[C@@H](O)C[C@]3(C)[C@]2(CC2CCOC2=O)O1` (single isomer, unassigned; isomer A), the Stability [12] was 100%.

Work on `CCC[C@@H]1O[C@@H]2CC3C4C[C@H](F)C5=CC(=O)CC[C@]5(C)[C@@]4(F)[C@@H](O)C[C@]3(C)[C@]2(SC2COC(=O)C2)O1` (single isomer, unassigned; isomer B) yielded a Stability [12] of 0%, a Stability [13] of 56% and a remaining at 1 h [3] of 100%.

For `CCC[C@@H]1O[C@@H]2CC3C4C[C@H](F)C5=CC(=O)C=C[C@]5(C)[C@@]4(F)[C@@H](O)C[C@]3(C)[C@]2(SC2CCOC2=O)O1` (stereo partly drawn), the remaining at 1 h [1] was 0%, the remaining at 10 min [2] was 0% and the remaining at 1 h [3] was 77%.

Molecule `CCC[C@@H]1O[C@@H]2CC3C4C[C@H](F)C5=CC(=O)CC[C@]5(C)[C@@]4(F)[C@@H](O)C[C@]3(C)[C@]2(SCC2CCOC2=O)O1` (stereo partly drawn) has a remaining at 1 h [1] of 100%, a remaining at 10 min [2] of 100% and a half-life [14] of over 240 min. For the same molecule, the remaining at 1 h [3] was 100%.

With `CC1(C)O[C@@H]2CC3C4C[C@H](F)C5=CC(=O)CC[C@]5(C)[C@@]4(F)[C@@H](O)C[C@]3(C)[C@]2(S[C@@H]2CCOC2=O)O1` (stereo partly drawn) the remaining at 1 h [1] was 0%, the remaining at 10 min [2] was 28% and the remaining at 1 h [3] was 92%.

`CC1(C)O[C@@H]2CC3C4C[C@H](F)C5=CC(=O)C=C[C@]5(C)[C@@]4(F)[C@@H](O)C[C@]3(C)[C@]2(S[C@@H]2CCOC2=O)O1` (stereo partly drawn) showed a Decrease [15] of 0%, a remaining at 1 h [1] of 15% and a remaining at 10 min [2] of 45%. For the same molecule, the Decrease [16] was 15.2%, the IC50 [17] was 1.4 nM and the remaining at 1 h [3] was 90%. The Decrease [18] was 14% and the Decrease [19] was 22.7%.
